Assay results: ChEMBL document CHEMBL5325429, “Antibacterial and antibiofilm activity of permanently ionized quaternary ammonium fluoroquinolones” (Eur J Med Chem, 2023)
Counter-ions that a name gives are not always drawn. Calls of active or inactive are those of the source. No cut-off for these calls is given here.

Tests used:
Staphylococcus aureus [1] = test: Antibacterial activity against Staphylococcus aureus ATCC 29213 assessed as bacterial growth inhibition incubated for 24 hrs by broth microdilution assay; format: functional
Procedure, shortened: (§1)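 Broth microdilution per CLSI. Colonies from overnight Mueller Hinton agar were suspended in 0.9% saline, set by densitometer, and diluted in cation-adjusted MHB to 1×10^6 CFU/mL. This was mixed 1:1 with compound and incubated 24 h at 37 °C. A600 was read versus untreated control and checked visually. Screen at 50 μM; compounds with ≥80% inhibition went to MIC testing at 75–0.78 μM. […] Two independent experiments, three technical replicates each.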

Pseudomonas aeruginosa [2] = test: Antibacterial activity against Pseudomonas aeruginosa ATCC 27853 assessed as bacterial growth inhibition incubated for 24 hrs by broth microdilution assay; format: functional; procedure, shortened: as §1
[3] = Cytotoxicity against mouse BALB/3T3 clone A31 cells assessed as viable cells at 200 uM incubated for 48 hrs by celltiter glo luminescent assay relative to control; format: toxicity, cell-based; conditions: read-out: Activity
Pseudomonas aeruginosa [4] = test: Antibiofilm activity against Pseudomonas aeruginosa ATCC 15442 assessed as reduction in bacterial biomass incubated for 18 hrs by crystal violet staining based assay; format: functional
Procedure, shortened: (§2)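 Pre-exposure biofilm: 10^6 CFU/mL TSB culture with compound (50x DMSO stock), 18 h at 37 °C, shaken at 220 rpm. After the resazurin read, biofilms were ethanol-fixed for 15 min, dried, and stained 5 min with 100x-diluted crystal violet. After two water washes, dye was solubilised in 96% ethanol for about 1 h and read at A595. Total biomass is expressed as % of untreated control.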

Pseudomonas aeruginosa [5] = test: Antibiofilm activity against Pseudomonas aeruginosa ATCC 15442 assessed as reduction in biofilm formation at 5 to 25 uM incubated for 18 hrs relative to control; format: functional; design: scale not given: the % may be the effect or the level left; conditions: dose 5-25 µM
Procedure, shortened: (§3)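 Pre-exposure biofilm assay. Inoculum: TSA colonies grown in TSB at 37 °C, 220 rpm, to OD 0.3–0.35, then diluted 100-fold to about 10^6 CFU/mL. Culture was mixed with compound (50x DMSO stock) and shaken at 220 rpm for 18 h at 37 °C. Biofilm was read by resazurin fluorescence (ex 560/em 590) and by crystal violet A595, as % of untreated control.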

[6] = Selectivity index, ratio of CC50 for cytotoxicity against mouse BALB/3T3 clone A31 cells to MIC for antibacterial activity against Pseudomonas aeruginosa ATCC 27853 assessed as bacterial growth inhibition; format: toxicity, cell-based; conditions: read-out: Selectivity Index
[7] = Cytotoxicity against mouse BALB/3T3 clone A31 cells incubated for 48 hrs by celltiter glo luminescent assay; format: toxicity, cell-based
[8] = Cytotoxicity against mouse BALB/3T3 clone A31 cells upto 50 uM incubated for 48 hrs by celltiter glo luminescent assay; format: toxicity, cell-based; conditions: balb/3t3 clone a31, 48 h
Pseudomonas aeruginosa [9] = test: Antibiofilm activity against Pseudomonas aeruginosa ATCC 15442 assessed as reduction in bacterial viability at 10 to 50 uM incubated for 18 hrs; format: functional; conditions: dose 10-50 µM
Procedure, shortened: (§4)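 Biofilm viability by resazurin. 10^6 CFU/mL TSB culture was exposed to compound (50x DMSO stock) for 18 h at 37 °C with shaking at 220 rpm. Biofilm was washed once with PBS and stained with resazurin (1:20 in PBS) in the dark at 37 °C for about 1 h (P. aeruginosa) or about 30 min (S. aureus). Fluorescence ex 560/em 590 is given as % of untreated control.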

[10] = Selectivity index, ratio of CC50 for cytotoxicity against mouse BALB/3T3 clone A31 cells to MIC for antibacterial activity against Staphylococcus aureus ATCC 29213 assessed as bacterial growth inhibition; format: toxicity, cell-based; conditions: read-out: Selectivity Index
Staphylococcus aureus [11] = test: Antibiofilm activity against Staphylococcus aureus ATCC 25923 assessed as reduction in bacterial biomass at 50 uM incubated for 18 hrs by crystal violet staining based assay relative to control; format: functional; design: scale not given: the % may be the effect or the level left; procedure, shortened: as §2
Staphylococcus aureus [12] = test: Antibiofilm activity against Staphylococcus aureus ATCC 25923 assessed as reduction in bacterial biomass at 50 uM incubated for 18 hrs; format: functional, organism-based; procedure, shortened: as §2
Pseudomonas aeruginosa [13] = test: Antibiofilm activity against Pseudomonas aeruginosa ATCC 15442 assessed as reduction in bacterial viability incubated for 18 hrs; format: functional; procedure, shortened: as §4
Pseudomonas aeruginosa [14] = test: Antibiofilm activity against Pseudomonas aeruginosa ATCC 15442 assessed as reduction in bacterial biomass at 10 to 50 uM incubated for 18 hrs by crystal violet staining based assay; format: functional, organism-based; conditions: dose 10-50 µM; procedure, shortened: as §2
Staphylococcus aureus [15] = test: Antibiofilm activity against Staphylococcus aureus ATCC 25923 assessed as assessed as log 10 reduction in CFU at 200 uM incubated for 18 hrs; format: functional
Procedure, shortened: (§5)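 Post-exposure CFU count. Biofilms were grown 18 h at 37 °C, 220 rpm, from a 10^6 CFU/mL TSB culture. Planktonic cells were removed, then compound (50x DMSO stock) in fresh TSB was added for a further 24 h. Wells were PBS-washed, scraped into PBS, serially diluted 10-fold and spotted on agar. After 24 h incubation, spots with 3–30 colonies were counted and reported as log10 cells/mL. Two experiments on different days, two technical replicates each.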

Staphylococcus aureus [16] = test: Antibiofilm activity against Staphylococcus aureus ATCC 25923 assessed as reduction in bacterial viability at 50 uM incubated for 18 hrs by resazurin staining based assay relative to control
Pseudomonas aeruginosa [17] = test: Antibiofilm activity against Pseudomonas aeruginosa ATCC 15442 assessed as log 10 reduction in CFU at 200 uM incubated for 18 hrs; format: functional; procedure, shortened: as §5
Pseudomonas aeruginosa [18] = test: Antibiofilm activity against Pseudomonas aeruginosa ATCC 15442 assessed as reduction in bacterial biomass at 1 to 200 uM incubated for 18 hrs by crystal violet staining based assay; format: functional, organism-based; conditions: dose 1-200 µM; procedure, shortened: as §2
Pseudomonas aeruginosa [19] = test: Antibiofilm activity against Pseudomonas aeruginosa ATCC 15442 assessed as reduction in bacterial viability at 2.5 to 320 uM incubated for 18 hrs; format: functional, organism-based; conditions: dose 2.5-320 µM; procedure, shortened: as §4
Pseudomonas aeruginosa [20] = test: Antibiofilm activity against Pseudomonas aeruginosa ATCC 15442 assessed as reduction in bacterial biomass at 2.5 to 320 uM incubated for 18 hrs by crystal violet staining based assay; format: functional, organism-based; conditions: dose 2.5-320 µM; procedure, shortened: as §2
Pseudomonas aeruginosa [21] = test: Antibiofilm activity against Pseudomonas aeruginosa ATCC 15442 assessed as reduction in bacterial viability at 200 uM incubated for 18 hrs; format: functional, organism-based; procedure, shortened: as §4
Staphylococcus aureus [22] = test: Antibiofilm activity against Staphylococcus aureus assessed as inhibition of biofilm formation at 2.5 to 5 uM incubated for 18 hrs relative to control; design: scale not given: the % may be the effect or the level left; conditions: dose 2.5-5 µM
Pseudomonas aeruginosa [23] = test: Antibiofilm activity against Pseudomonas aeruginosa ATCC 15442 assessed as reduction in bacterial viability at 50 uM incubated for 18 hrs; format: functional, organism-based; procedure, shortened: as §4
Pseudomonas aeruginosa [24] = test: Antibiofilm activity against Pseudomonas aeruginosa ATCC 15442 assessed as reduction in biofilm formation at 25 uM incubated for 18 hrs; format: functional, organism-based; procedure, shortened: as §3
Pseudomonas aeruginosa [25] = test: Antibiofilm activity against Pseudomonas aeruginosa ATCC 15442 assessed as reduction in biofilm formation at 100 uM incubated for 18 hrs relative to control; format: functional; design: scale not given: the % may be the effect or the level left; procedure, shortened: as §3
Pseudomonas aeruginosa [26] = test: Antibiofilm activity against Pseudomonas aeruginosa ATCC 15442 assessed as reduction in bacterial viability at 20 to 40 uM incubated for 18 hrs relative to control; format: functional; conditions: dose 20-40 µM; procedure, shortened: as §4
Pseudomonas aeruginosa [27] = test: Antibiofilm activity against Pseudomonas aeruginosa ATCC 15442 assessed as reduction in bacterial biomass at 40 to 80 uM incubated for 18 hrs by crystal violet staining based assay relative to control; format: functional; design: scale not given: the % may be the effect or the level left; conditions: dose 40-80 µM; procedure, shortened: as §2

CCn1cc(C(=O)O)c(=O)c2cnc(N3CC[N+](C)(C)CC3)nc21
MIC (Staphylococcus aureus [1]): > 50 µM
MIC (Pseudomonas aeruginosa [2]): > 50 µM

C[N+]1(C)CCN(c2cc3c(cc2F)c(=O)c(C(=O)O)cn3C2CC2)CC1.[I-]
viability at 48 h, 200 µM [3]: 108%
MBIC (Pseudomonas aeruginosa [4]): 50 µM
Activity (Pseudomonas aeruginosa [5]): >90%
selectivity ratio [6]: > 32
MIC (Staphylococcus aureus [1]): 6.25 µM
CC50 at 48 h [7]: > 200 µM
Activity [8]: Non-Toxic
Activity (Pseudomonas aeruginosa [9]): 50%
selectivity ratio [10]: > 32
Activity (Staphylococcus aureus [11]): 100%
Activity (Staphylococcus aureus [12]): inactive
MIC (Pseudomonas aeruginosa [2]): 6.25 µM
MBIC (Pseudomonas aeruginosa [13]): 25 µM
Activity (Pseudomonas aeruginosa [14]): inactive
Activity (Staphylococcus aureus [15]): 2 log10CFU
Activity (Staphylococcus aureus [16]): 60%
Activity (Pseudomonas aeruginosa [17]): 2 log10CFU

O=C(O)c1cn(C2CC2)c2cc(N3CCNCC3)c(F)cc2c1=O [CIPROFLOXACIN HYDROCHLORIDE]
MIC (Staphylococcus aureus [1]): 1.36 µM
Activity (Pseudomonas aeruginosa [18]): inactive
Activity (Pseudomonas aeruginosa [19]): Active
MIC (Pseudomonas aeruginosa [2]): 2.72 µM
Activity (Pseudomonas aeruginosa [20]): Active
Activity (Pseudomonas aeruginosa [21]): Active

CCn1cc(C(=O)O)c(=O)c2cc(F)c(N3CC[N+](C)(C)CC3)nc21
MIC (Staphylococcus aureus [1]): 50 µM
MIC (Pseudomonas aeruginosa [2]): > 50 µM

CCn1cc(C(=O)O)c(=O)c2cc(F)c(N3CC[N+]4(CN5C(=N4)C(C(=O)O)=Cc4ccccc45)C(C)C3)c(F)c21.[I-] (stereo unspecified)
Activity (Staphylococcus aureus [22]): >90%

O=C(O)C1=Cc2ccccc2N2C[N+]3(CCCN(c4cc5c(cc4F)c(=O)c(C(=O)O)cn5C4CC4)CC3)N=C12.[Cl-] (stereo unspecified)
viability at 48 h, 200 µM [3]: 1.55%
selectivity ratio [6]: 6.4
MIC (Staphylococcus aureus [1]): 25 µM
CC50 at 48 h [7]: 160 µM
Activity [8]: Non-Toxic
Activity (Pseudomonas aeruginosa [9]): 50%
selectivity ratio [10]: 6.4
Activity (Pseudomonas aeruginosa [23]): Active
MIC (Pseudomonas aeruginosa [2]): 25 µM
Activity (Pseudomonas aeruginosa [14]): inactive
Activity (Pseudomonas aeruginosa [24]): Active
Activity (Pseudomonas aeruginosa [25]): 80%
Activity (Pseudomonas aeruginosa [17]): 2 log10CFU

CCn1cc(C(=O)O)c(=O)c2cc(F)c(N3CC[N+](C)(C)CC3)cc21
MIC (Staphylococcus aureus [1]): 25 µM
MIC (Pseudomonas aeruginosa [2]): > 50 µM

CCn1cc(C(=O)O)c(=O)c2cc(F)c(N3CC[N+](C)(C)C(C)C3)c(F)c21 (stereo unspecified)
MIC (Staphylococcus aureus [1]): 25 µM
MIC (Pseudomonas aeruginosa [2]): 75 µM

C[N+]1(C)CCCN(c2cc3c(cc2F)c(=O)c(C(=O)O)cn3C2CC2)CC1.[I-]
viability at 48 h, 200 µM [3]: 81.7%
MBIC (Pseudomonas aeruginosa [4]): 50 µM
Activity (Pseudomonas aeruginosa [5]): >90%
selectivity ratio [6]: > 32
MIC (Staphylococcus aureus [1]): 6.25 µM
CC50 at 48 h [7]: > 200 µM
Activity [8]: Non-Toxic
Activity (Pseudomonas aeruginosa [26]): >90%
Activity (Pseudomonas aeruginosa [9]): 50%
selectivity ratio [10]: > 32
Activity (Staphylococcus aureus [11]): 100%
Activity (Staphylococcus aureus [12]): inactive
Activity (Staphylococcus aureus [22]): >90%
MIC (Pseudomonas aeruginosa [2]): 6.25 µM
MBIC (Pseudomonas aeruginosa [13]): 25 µM
Activity (Pseudomonas aeruginosa [14]): inactive
Activity (Staphylococcus aureus [15]): 2 log10CFU
Activity (Staphylococcus aureus [16]): 60%
Activity (Pseudomonas aeruginosa [27]): >90%
Activity (Pseudomonas aeruginosa [17]): 2 log10CFU

O=C(O)C1=Cc2ccccc2N2C[N+]3(CCN(c4cc5c(cc4F)c(=O)c(C(=O)O)cn5C4CC4)CC3)N=C12.[I-]
Activity (Pseudomonas aeruginosa [26]): >90%
Activity (Staphylococcus aureus [22]): >90%
Activity (Pseudomonas aeruginosa [27]): >90%

CCn1cc(C(=O)O)c(=O)c2cc(F)c(N3CC[N+]4(CC3)CN3C(=N4)C(C(=O)O)=Cc4ccccc43)nc21.[I-]
Activity (Pseudomonas aeruginosa [26]): >90%
Activity (Staphylococcus aureus [22]): >90%
Activity (Pseudomonas aeruginosa [27]): >90%
